{"data": "Experimental data gathered from unrelated publications", "observed": "cell growth or viability", "note": "Lines come from different studies, so protocols differ."}
{"Compound": "CC(C)[C@H](NC(=O)[C@H](Cc1c[nH]c2ccccc12)NC(=O)[C@H](Cc1c[nH]cn1)NC(=O)[C@H](CCCNC(=N)N)NC(=O)[C@H](CCCNC(=N)N)NC(=O)[C@H](Cc1c[nH]c2ccccc12)NC(=O)[C@H](Cc1c[nH]c2ccccc12)NC(=O)[C@H](Cc1c[nH]cn1)NC(=O)[C@H](Cc1c[nH]c2ccccc12)NC(=O)[C@H](CCCNC(=N)N)NC(=O)[C@@H](N)CCCCN)C(=O)N[C@H](C(=O)N[C@@H](Cc1c[nH]c2ccccc12)C(N)=O)C(C)C", "cell line": "RAW264.7", "assay": "MTT", "conditions": "24 h", "quantity": "IC50", "value": "111 µM"}
{"Compound": "Nc1nc(N)c(CNCCc2ccccc2F)c(C2CC2)n1", "cell line": "Vero", "assay": "SRB", "quantity": "IC50", "value": "> 100 µM"}
{"Compound": "Cc1nc(Nc2ncc(C(=O)Nc3c(C)cccc3Cl)s2)cc(N2CCN(CCO)CC2)n1", "cell line": "SK-BR-3", "assay": "WST-1", "conditions": "72 h", "quantity": "GI50", "value": "1.6 µM"}
{"Compound": "COc1ccc(/C=C/C(=O)c2c(O)cc(OC)cc2OC)cc1", "cell line": "SPCA1", "assay": "MTT", "quantity": "IC50", "value": "19.1 µM"}
{"Compound": "O=C(CC(=O)C(F)(F)F)C(F)(F)F", "cell line": "HL-60", "assay": "resazurin", "conditions": "72 h, dark", "quantity": "IC50", "value": "> 100 µM"}
{"Compound": "N.N.[Cl][Pt][Cl]", "cell line": "CD4", "conditions": "72 h", "quantity": "IC50", "value": "2.2 µg/mL"}
{"Compound": "CC1=C(O)C(=O)C=C2C1=CC=C1[C@@]2(C)CC[C@@]2(C)[C@@H]3C[C@](C)(C(=O)O)CC[C@]3(C)CC[C@]12C", "cell line": "SMMC-7721", "assay": "MTT", "conditions": "20 µM", "quantity": "inhibition", "value": "70.6%"}
{"Compound": "N.N.[Cl][Pt][Cl]", "cell line": "HL-60", "assay": "MTT", "conditions": "48 h", "quantity": "IC50", "value": "1.17 µM"}
{"Compound": "COc1cccc2c1C(=O)c1c(O)c3c(c(O)c1C2=O)C[C@@](O)(C(=O)CO)C[C@@H]3O[C@H]1C[C@H](N)[C@H](O)[C@H](C)O1", "cell line": "SPCA1", "assay": "MTT", "quantity": "IC50", "value": "30 µM"}
{"Compound": "COc1cc2oc3cc(O)c(OC)c(CC=C(C)C)c3c(=O)c2c(O)c1CC=C(C)C", "cell line": "22Rv1", "conditions": "48 h", "quantity": "IC50", "value": "27.1 µM"}
{"Compound": "COc1cccc(CCNCc2c(N)nc(N)nc2C2CC2)c1", "cell line": "Vero", "assay": "SRB", "quantity": "IC50", "value": "7.2 µM"}
{"Compound": "O=C1OC[C@H](Cc2cccc(O)c2)[C@H]1Cc1cccc(O)c1", "cell line": "SPCA1", "assay": "MTT", "quantity": "IC50", "value": "42.2 µM"}
{"Compound": "N.N.[Cl][Pt][Cl]", "cell line": "M109", "assay": "MTT", "quantity": "IC50", "value": "0.97 µM"}
{"Compound": "Nc1nc(N)c(CNCCc2ccc(F)cc2)c(C2CC2)n1", "cell line": "Vero", "assay": "SRB", "quantity": "IC50", "value": "> 100 µM"}
